According to ChEMBL document CHEMBL3785035, “Phase II Metabolic Pathways of Spectinamide Antitubercular Agents: A Comparative Study of the Reactivity of 4-Substituted Pyridines to Glutathione Conjugation” (Medchemcomm, 2016):

Key:
Format in all cases: ADME, subcellular
[1] = system: Liver; assay: (§1) Metabolic stability in human liver S9 fraction assessed as parent compound remaining at 100 uM preincubated for 5 mins followed by PAPS addition measured after 2 hrs by LC-MS/MS analysis; conditions: s9, 2 h, 100 µM
Method in brief: (§2)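 Sulfation incubation: rat or human liver S9 at 2 mg/mL in 0.1 M potassium phosphate pH 7.4 with 1 mM MgCl2. Preincubated 5 min at 37 °C, then started with PAPS (0.2 mM in incubation). Controls lacked PAPS. Aliquots taken over 120 min and quenched in cold methanol with internal standard. LC-MS/MS read-out; parent remaining expressed against time zero.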

[2] = Half life in rat liver S9 fraction at 100 uM preincubated for 5 mins followed by glutathione addition measured after 2 hrs by LC-MS/MS analysis
Method in brief: (§3)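 S9 (rat or human) at 10 mg/mL in 0.1 M potassium phosphate pH 7.4, with 1 mM MgCl2. Preincubated 5 min at 37 °C, 150 rpm, then started with glutathione (0.2 mM in incubation). Controls lacked glutathione. Sampled 0–120 min, quenched in ice-cold methanol with internal standard. Parent measured by HILIC LC-MS/MS and expressed as % of time zero. Mean with %CV.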

[3] = system: Liver; assay: (§4) Metabolic stability in rat liver S9 fraction assessed as parent compound remaining at 100 uM preincubated for 5 mins followed by PAPS addition measured after 2 hrs by LC-MS/MS analysis; conditions: s9, 2 h, 100 µM; method in brief: as §2
[4] = Half life in human liver S9 fraction at 100 uM preincubated for 5 mins followed by glutathione addition measured after 2 hrs by LC-MS/MS analysis; method in brief: as §3
[5] = Metabolic stability in rat liver S9 fraction assessed as parent compound remaining at 100 uM preincubated for 5 mins followed by UDPGA addition measured after 2 hrs by LC-MS/MS analysis; conditions: read-out: Stability
Method in brief: (§5)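 Glucuronidation: 2 mg/mL rat or human S9 in 0.1 M potassium phosphate pH 7.4, activated with alamethicin (50 μg) 15 min on ice. Then 1 mM MgCl2 was added, with 5 min preincubation at 37 °C. Started with UDPGA (5 mM in incubation); controls without UDPGA. Samples taken to 120 min and quenched with methanol plus internal standard. LC-MS/MS; % parent relative to time zero.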

[6] = Metabolic stability in human liver S9 fraction assessed as parent compound remaining at 100 uM preincubated for 5 mins followed by glutathione addition measured after 2 hrs by LC-MS/MS analysis; conditions: read-out: Stability; method in brief: as §3
[7] = Metabolic stability in human liver S9 fraction assessed as parent compound remaining at 100 uM preincubated for 5 mins followed by UDPGA addition measured after 2 hrs by LC-MS/MS analysis; conditions: read-out: Stability; method in brief: as §5
[8] = Metabolic stability in rat liver S9 fraction assessed as parent compound remaining at 100 uM preincubated for 5 mins followed by glutathione addition measured after 2 hrs by LC-MS/MS analysis; conditions: read-out: Stability; method in brief: as §3
[9] = as §1; conditions: liver S9 fraction; method in brief: as §2
[10] = as §4; conditions: liver S9 fraction, read-out: Stability; method in brief: as §2

| SMILES | Stability [1] | half-life at 100 µM [2] | Stability [3] | half-life at 100 µM [4] | remaining at 2 h, 100 µM [5] | remaining at 2 h, 100 µM [6] | remaining at 2 h, 100 µM [7] | remaining at 2 h, 100 µM [8] | remaining at 2 h, 100 µM [9] | remaining at 2 h, 100 µM [10] |
| --- | --- | --- | --- | --- | --- | --- | --- | --- | --- | --- |
| CN[C@@H]1[C@H](O)[C@H](NC)[C@H]2O[C@]3(O)[C@H](O[C@@H]2[C@H]1O)O[C@H](C)C[C@H]3NC(=O)Cc1ccccn1 | > 96% | > 50 h | 89% | 38 h | > 93% | 96.7% | > 93% | 99.8% |  |  |
| CN[C@@H]1[C@H](O)[C@H](NC)[C@H]2O[C@]3(O)[C@H](O[C@@H]2[C@H]1O)O[C@H](C)C[C@H]3NC(=O)Cc1ccc(F)cn1 |  | 32.6 h |  | > 50 h | > 93% | 98.7% | > 93% | 96.6% | > 96% | > 95% |
| CN[C@@H]1[C@H](O)[C@H](NC)[C@H]2O[C@]3(O)[C@H](O[C@@H]2[C@H]1O)O[C@H](C)C[C@H]3NC(=O)Cc1ccc(Cl)cn1 |  | > 50 h |  | > 50 h | > 93% | 99.9% | > 93% | 99.4% | > 96% | > 95% |
| CN[C@@H]1[C@H](O)[C@H](NC)[C@H]2O[C@]3(O)[C@H](O[C@@H]2[C@H]1O)O[C@H](C)C[C@H]3NC(=O)Cc1cc(Cl)ccn1 | > 96% | 3.35 h | 88% | > 50 h | > 93% | 98.7% | > 93% | 71.9% |  |  |
| CN[C@@H]1[C@H](O)[C@H](NC)[C@H]2O[C@]3(O)[C@H](O[C@@H]2[C@H]1O)O[C@H](C)C[C@H]3NC(=O)Cc1cc(Cl)c(C)cn1 | 91% | 0.66 h | Stable | 23 h | > 93% | 93.5% | > 93% | 12.9% |  |  |
| CN[C@@H]1[C@H](O)[C@H](NC)[C@H]2O[C@]3(O)[C@H](O[C@@H]2[C@H]1O)O[C@H](C)C[C@H]3NC(=O)Cc1cc(Cl)c(OC)cn1 |  | 6.7 h |  | > 50 h | > 93% | 98.8% | > 93% | 81.1% | > 96% | > 95% |
| CN[C@@H]1[C@H](O)[C@H](NC)[C@H]2O[C@]3(O)[C@H](O[C@@H]2[C@H]1O)O[C@H](C)C[C@H]3NC(=O)Cc1ccc(O)cn1 |  | > 50 h |  | > 50 h | > 93% | 99.9% | > 93% | 98.6% | > 96% | > 95% |
| CN[C@@H]1[C@H](O)[C@H](NC)[C@H]2O[C@]3(O)[C@H](O[C@@H]2[C@H]1O)O[C@H](C)C[C@H]3NC(=O)Cc1cc(Cl)c(F)cn1 |  | > 50 h |  | > 50 h | > 93% | 98.6% | > 93% | 98.6% | > 96% | > 95% |
| CC(=O)Nc1ccc(O)cc1 [ACETAMINOPHEN] |  | 1.48 h |  | 4.4 h |  | 74.5% |  | 43% |  |  |
